Source: PubChem (Johns Hopkins Ion Channel Center)
KCNK9 inh: KCNK9 potassium channel inhibitors, primary screen, HEK293 cells, thallium flux | Potassium channel subfamily K member 9 (Homo sapiens), Q9NPC2 | 1.2% of 310,000 active | B-score at 10 µM | FluxOR thallium flux fluorescence; stronger effect = lower value;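 active = ratio B-score over 3 SD below the library mean, with starting fluorescence within 5 SD of its mean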;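 also: negative B-score means less thallium flux so channel inhibition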
KCNQ1 act: potentiators or activators of KCNQ1 channel, primary screen, cell-based, thallium flux, high-throughput; CHO-K1 KCNQ1, thallium flux FluxOR fluorescence; stronger effect = higher value; AID 2648, 2010; Potassium voltage-gated channel subfamily KQT member 1 (Homo sapiens), P51787; 0.35% of 310,000 active; B-score at 10 µM;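 active = fluorescence ratio B-score, a plate-corrected score, at least three library SD, with initial intensity B-score within 5 SD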
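System: CHO-K1 cells stably expressing KCNQ1 / Medium: assay buffer for compound exposure, DMSO matched across wells / Reagent: thallium- and potassium-containing depolarizing buffer / Compound: one concentration, matched DMSO / Incubation: 20 min compound pretreatment at room temperature / Measured by: kinetic FluxOR fluorescence, 10 s baseline plus 110 s post-stimulus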
KCNK3 block: human KCNK3 channel inhibitors, primary screen, CHO cells, FluxOR thallium flux, B-score. FluxOR fluorescence; stronger effect = lower value. B-score at 10 µM. 0.84% of 340,000 active. AID 602410, 2012;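 active = B-score under library mean minus 4 SD, starting fluorescence ratio at most library mean plus 5 SD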;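 also: more negative B-score means stronger inhibition of thallium flux through KCNK3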
Target sequence (O14649 whole entry, looked up): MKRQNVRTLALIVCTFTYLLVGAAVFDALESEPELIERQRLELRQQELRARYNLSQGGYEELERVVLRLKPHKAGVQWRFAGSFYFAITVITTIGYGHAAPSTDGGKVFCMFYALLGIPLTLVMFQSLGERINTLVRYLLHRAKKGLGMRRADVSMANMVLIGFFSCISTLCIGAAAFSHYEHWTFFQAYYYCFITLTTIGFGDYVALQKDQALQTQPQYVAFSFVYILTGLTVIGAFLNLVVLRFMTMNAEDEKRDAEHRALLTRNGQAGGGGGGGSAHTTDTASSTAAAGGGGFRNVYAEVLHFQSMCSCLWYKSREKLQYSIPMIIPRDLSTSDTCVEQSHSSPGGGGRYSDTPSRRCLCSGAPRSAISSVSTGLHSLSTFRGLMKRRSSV
hERG rescue: hERG rescue from dofetilide block, primary screen, cell-based, CHO-hERG, FluxOR thallium flux, dofetilide IC70 | activation (rescue from dofetilide block), less the hit threshold, % at 10 µM | 0.51% of 310,000 active | dofetilide IC70 present | Voltage-gated inwardly rectifying potassium channel KCNH2 (Homo sapiens), Q12809;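 active = activation above the mean of controls blocked by dofetilide plus 5 SD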;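 also: thallium influx through hERG after potassium depolarization seen as dye fluorescence rise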
KCNQ1 inh: inhibitors of human KCNQ1 channel, primary screen, cell-based, thallium flux, high-throughput | 1.3% of 310,000 active | CHO-K1 KCNQ1, FluxOR thallium flux fluorescence; stronger effect = higher value | Potassium voltage-gated channel subfamily KQT member 1 (Homo sapiens), P51787 | B-score at 10 µM;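 active = compounds whose thallium flux B-score, printed positive for inhibition, exceeds three library SD while starting fluorescence stays within three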;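 also: channel opened by potassium depolarization with thallium stimulus after 20 min compound exposure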
Kir21 inh: inhibitors of mouse Kir2.1 inward-rectifier potassium channel; B-score at 10 µM; 0.85% of 310,000 active; HEK293-Kir2.1, FluxOR thallium flux fluorescence; stronger effect = lower value; Inward rectifier potassium channel 2 (Mus musculus), P35561;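 active = fluorescence ratio B-score at or below minus 3 SD of library scores, with starting-brightness B-score within 2 SD, cut at about -4.2 in these data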;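 also: channel flux triggered by added potassium and thallium sulfate stimulus; B-score of peak minus minimum fluorescence over baseline after thallium stimulus; more negative B-score means stronger Kir2.1 block with less thallium influx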
Active calls of the source: *; i = inactive; x = not tested or not shown. An excerpt weighted towards active compounds, which were near 3.7% of everything screened.

SMILES	KCNK9 inh	KCNQ1 act	KCNK3 block	hERG rescue	KCNQ1 inh	Kir21 inh
COc1ccccc1N1CC(C(=O)Nc2nnc(SC)s2)CC1=O (centres undefined)	i	i	i	-9	i	0.91
CCn1c(/C=C/N(C)c2ccccc2)[n+](CC)c2ccc(Cl)cc21	i	i	i	-22	13*	-1.7
CCOC(=O)C(Oc1ccc2c(-c3ccccc3)cc(=O)oc2c1C)c1ccccc1 (centres undefined)	i	i	i	-14	i	-0.38
C=CCS/C(=N\n1cnc2ccccc2c1=O)N(CC)CC	-7.6*	i	i	-11	i	-0.04
Cc1[nH]c(=O)[nH]c(=O)c1S(=O)(=O)N(CC(C)C)CC(C)C	i	i	i	-14	i	0.77
Cc1ccc(NC(=O)C(C)c2ccc(-c3ccccc3)c(F)c2)cc1 (centres undefined)	i	i	i	-3	i	-2.5
CCc1ccc(OCC(=O)c2c(O)c3ccccc3oc2=O)cc1	i	i	i	-11	i	0.03
O=C(Nc1cccc(Cl)c1)Nc1cnccn1	i	i	i	-3	i	0.45
CN(C)CCCN1c2ccccc2Sc2ccc(C(F)(F)F)cc21	i	i	i	-15	i	-5.1*
OC(CNCc1cccc(Br)c1)c1ccccc1 (centres undefined)	i	i	i	-11	i	-4.3*
O=C(c1ccccc1)c1c2c(cc3sc4ccccc4[n+]13)-c1cccc3cccc-2c13	x	x	i	x	x	x
O=S(=O)(NCc1ccc2c(c1)OCO2)c1cccc2cccnc12	i	i	i	-5	i	-1.3
CCOC(=O)c1ccc(NC(=S)NNC(=O)c2cc(-c3cccnc3)nc3ccccc23)cc1	i	i	i	-22	10*	-0.18
O=C(CSc1ccc([N+](=O)[O-])cn1)Nc1ccccc1N1CCOCC1	i	i	i	-10	i	-4.6*
Cc1ccc(Cn2c(=N)n(CC(O)c3ccco3)c3ccccc32)cc1 (centres undefined)	i	i	i	-7	i	-5*
O=C(COC(=O)c1cccc(F)c1)Nc1ccc2c(c1)OCCO2	x	x	i	x	x	x
COCc1ccc(C(=O)NC2CCSc3ccccc32)cc1 (centres undefined)	i	i	i	-9	i	2.8
O=C(NC12CC3CC(CC(C3)C1)C2)N(Cc1ccccc1)Cc1ccncc1	i	i	i	-10	6*	-0.99
Cc1ccc(-c2nnc(CSc3nnc(COc4ccccc4)n3-c3ccc(C)cc3)o2)cc1	i	i	i	-21	6*	0.63
CCc1ccc(-c2cc(C)no2)cc1S(=O)(=O)NCCc1ccc(OC)c(OC)c1	i	i	i	-14	i	-4.4*
O=C(COC(=O)c1ccc(Br)o1)Nc1ccc(N2CCOCC2)cc1	x	x	i	x	x	x
CN(CC(=O)Nc1ccccc1Br)C(=O)c1cc(S(=O)(=O)N(C)C)ccc1N1CCCC1	i	i	i	-13	i	1.2
Cc1cccc(C(=O)OCc2cncs2)c1	i	i	i	-3	i	0.13
COC(=O)c1ccccc1NC(=O)c1ccc(COc2ccccc2)o1	x	x	-10*	x	x	x
COc1ccc(C(=O)CC(=O)C(=O)Nc2ccc(C)c(Cl)c2)cc1	i	9*	i	17*	i	-0.2
SMILES	KCNK9 inh	KCNQ1 act	KCNK3 block	hERG rescue	KCNQ1 inh	Kir21 inh
O=C(O)COc1ccccc1/C=N/NC(=O)Cc1csc(Nc2cccc(C(F)(F)F)c2)n1	i	i	i	-12	i	0.12
CCCCC1(Cc2cccc([N+](=O)[O-])c2)C(=O)N(c2ccccc2)N(c2ccccc2)C1=O	i	i	i	-7	6*	-0.51
OC(CNCCc1ccc(C(F)(F)F)cc1)COc1ccc2ccccc2c1 (centres undefined)	i	i	i	-24	i	-0.14
C=CCc1ccc(OCCOCCN(C)C)c(OC)c1	i	i	i	-3	i	-0.24
O=C1OCCC1Sc1nc2ccccc2c(=O)n1Cc1ccc(F)cc1 (centres undefined)	i	11*	i	9.9*	i	0.55
O=C(/C=C/c1ccncc1)c1cc(Cl)ccc1O	i	i	i	-10	i	0.27
CCOc1ccc(NC(=S)NC(=O)c2ccco2)cc1	i	12*	i	6.1*	i	0.03
CN1[C@@H]2CC[C@H]1CC(OC(=O)[C@H](CO)c1ccccc1)C2 (some centres undefined)	i	i	i	x	i	0.15
CC(=O)c1cccc(NC(=O)C2=CN3CCS(=O)(=O)N=C3C=C2)c1	x	x	i	x	x	x
Cc1ccc(OCC(=O)N2CC(C)OC(C)C2)c([N+](=O)[O-])n1 (centres undefined)	i	i	i	-11	i	1.8
O=C(O)c1ccccc1C(=O)NC1CCN(c2nccc(C(F)(F)F)n2)CC1	i	i	i	-5	i	1.4
Cc1cc(-c2onc(C)c2C(=O)O)no1	i	i	i	-9	i	-1.4
CC1CCCC(NC(=O)CNC(=S)N(Cc2ccccc2)Cc2cccs2)C1C (centres undefined)	i	i	i	-10	9*	0.22
O=Cc1[nH]c2ccccc2c1N(C(=O)CCl)c1ccc([N+](=O)[O-])cc1	i	i	i	-27	9*	-5.5*
Cc1ccccc1C(=O)Nc1nc(=S)ss1	i	9*	i	20*	i	-0.05
O=C(Nc1ccc([N+](=O)[O-])cc1Cl)c1cc(Cl)ccc1O	x	x	i	x	x	x
COc1ccc(C)cc1Nc1c2c(nc3ccccc13)CCC2	i	i	i	-15	i	-9.3*
CSc1nc2c(c(=O)[nH]1)C(c1ccc(F)cc1)CC(=O)N2 (centres undefined)	i	i	i	12*	i	-0.14
CSc1ccc(-c2nc3cnccn3c2Nc2ccc3c(c2)OCO3)cc1	i	i	i	-10	i	0.32
COc1cccc(NC(=O)c2ccccc2OCc2c(C)noc2C)c1	x	x	-11*	x	x	x
